# Test results published in ChEMBL document CHEMBL1148898, “New ring C-seco limonoids from Brazilian Melia azedarach and their cytotoxic activity” (J Nat Prod, 2004).
# Active and inactive are the calls of the source. No cut-off for these calls is given here.
# Key:
# HeLa S3 = experiment: (§1) Cytotoxicity against human HeLaS3 cells after 72 hrs by WST1 assay; assay type: functional, cell-based
# How it was run: (§2)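 HeLa S3 cells seeded at 500 cells/well in minimum essential medium and cultured overnight. Compounds then added at final concentrations of 0.1, 1, 10 and 100 µM and incubated 72 h. WST-1 (Cell Counting Kit) added per manufacturer's protocol, followed by a further 2 h incubation. Absorbance read at 450 nm.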
# [1] = Toxicity in brine shrimp at 100 ug/mL; assay type: organism-based; conditions: artemia, in vivo; read-out: Activity
# [2] = as §1; assay type: functional, cell-based; conditions: HeLa S3, 72 h; how it was run: as §2
Compound,Activity (HeLa S3),mortality at 100 ug/mL [1] [%],IC50 [2] [µM]
COC(=O)C[C@@H]1[C@]2(C)C3=C(C)[C@H](c4ccoc4)C[C@H]3O[C@@H]2[C@H](OC(C)=O)[C@H]2[C@](C)(C=O)[C@H](O)C[C@H](OC(=O)/C=C/c3ccccc3)[C@]12C,inactive,100,
COC(=O)C[C@@H]1[C@]2(C)C3=C(C)[C@H](c4ccoc4)C[C@H]3O[C@@H]2[C@H](OC(C)=O)[C@H]2[C@](C)(C=O)[C@H](O)C[C@H](OC(=O)c3ccccc3)[C@]12C,inactive,100,
C/C=C(\C)C(=O)O[C@@H]1[C@@H]2OC[C@]3(C)[C@H](OC(C)=O)C[C@H](OC(=O)c4ccccc4)[C@@](C)([C@@H]23)[C@H]2CC(=O)O[C@H]3C[C@@H](c4ccoc4)C(C)=C3[C@]12C [1-O-DEACETYL-1-O-BENZOYLOHCHINOLIDE B],,100,33
C/C=C(\C)C(=O)O[C@H]1C[C@@H](OC(C)=O)[C@@]2(C)CO[C@H]3[C@@H](OC(=O)c4ccccc4)[C@@]4(C)C5=C(C)[C@H](c6ccoc6)C[C@@H]5OC(=O)C[C@@H]4[C@]1(C)[C@@H]32 [1-O-DEACETYL-1-O-TIGLOYLOHCHINOLIDE A],,100,29.7
C/C=C(\C)C(=O)O[C@@H]1[C@@H]2OC[C@]3(C)[C@H](OC(C)=O)C[C@H](OC(=O)/C(C)=C/C)[C@@](C)([C@@H]23)[C@H]2CC(=O)O[C@H]3C[C@@H](c4ccoc4)C(C)=C3[C@]12C [1-O-DEACETYL-1-O-TIGLOYLOHCHINOLIDE B],,100,33.8
CC(=O)O[C@@H]1C[C@H](O)[C@@]2(C)[C@H]3[C@@H](OC[C@]13C)[C@@H](OC(=O)c1ccccc1)[C@@]1(C)C3=C(C)[C@H](c4ccoc4)C[C@@H]3OC(=O)C[C@@H]12 [1-O-DEACETYLOHCHINOLIDE A],,100,2.4
C/C=C(\C)C(=O)O[C@@H]1[C@@H]2OC[C@]3(C)[C@H](OC(C)=O)C[C@H](O)[C@@](C)([C@@H]23)[C@H]2CC(=O)O[C@H]3C[C@@H](c4ccoc4)C(C)=C3[C@]12C [1-O-DEACETYLOHCHINOLIDE B],,100,0.1
O=c1[nH]cc(F)c(=O)[nH]1 [FLUOROURACIL],,,5.4
C/C=C(\C)C(=O)O[C@H]1C[C@@H](O)[C@@](C)(C=O)[C@@H]2[C@@H](OC(C)=O)[C@H]3O[C@@H]4C[C@@H](c5ccoc5)C(C)=C4[C@@]3(C)[C@@H](CC(=O)OC)[C@@]12C [OHCHINOLAL],inactive,100,
CC(=O)O[C@H]1C[C@@H](OC(C)=O)[C@@]2(C)CO[C@H]3[C@@H](OC(=O)c4ccccc4)[C@@]4(C)C5=C(C)[C@H](c6ccoc6)C[C@@H]5OC(=O)C[C@@H]4[C@]1(C)[C@@H]32 [OHCHNOLIDE A],inactive,100,
C/C=C(\C)C(=O)O[C@@H]1[C@@H]2OC[C@]3(C)[C@H](OC(C)=O)C[C@H](OC(C)=O)[C@@](C)([C@@H]23)[C@H]2CC(=O)O[C@H]3C[C@@H](c4ccoc4)C(C)=C3[C@]12C [OHCHNOLIDE B],,100,40.5
